We go through three molecules from ChEMBL document CHEMBL2086322, “"True" antiandrogens-selective non-ligand-binding pocket disruptors of androgen receptor-coactivator interactions: novel tools for prostate cancer” (J Med Chem, 2012).

Calls of active or inactive are those of the source. The rule behind the calls is not given here.

The target in series [1] is T1, Androgen receptor (Homo sapiens) (UniProt P10275).
T1 sequence (whole entry): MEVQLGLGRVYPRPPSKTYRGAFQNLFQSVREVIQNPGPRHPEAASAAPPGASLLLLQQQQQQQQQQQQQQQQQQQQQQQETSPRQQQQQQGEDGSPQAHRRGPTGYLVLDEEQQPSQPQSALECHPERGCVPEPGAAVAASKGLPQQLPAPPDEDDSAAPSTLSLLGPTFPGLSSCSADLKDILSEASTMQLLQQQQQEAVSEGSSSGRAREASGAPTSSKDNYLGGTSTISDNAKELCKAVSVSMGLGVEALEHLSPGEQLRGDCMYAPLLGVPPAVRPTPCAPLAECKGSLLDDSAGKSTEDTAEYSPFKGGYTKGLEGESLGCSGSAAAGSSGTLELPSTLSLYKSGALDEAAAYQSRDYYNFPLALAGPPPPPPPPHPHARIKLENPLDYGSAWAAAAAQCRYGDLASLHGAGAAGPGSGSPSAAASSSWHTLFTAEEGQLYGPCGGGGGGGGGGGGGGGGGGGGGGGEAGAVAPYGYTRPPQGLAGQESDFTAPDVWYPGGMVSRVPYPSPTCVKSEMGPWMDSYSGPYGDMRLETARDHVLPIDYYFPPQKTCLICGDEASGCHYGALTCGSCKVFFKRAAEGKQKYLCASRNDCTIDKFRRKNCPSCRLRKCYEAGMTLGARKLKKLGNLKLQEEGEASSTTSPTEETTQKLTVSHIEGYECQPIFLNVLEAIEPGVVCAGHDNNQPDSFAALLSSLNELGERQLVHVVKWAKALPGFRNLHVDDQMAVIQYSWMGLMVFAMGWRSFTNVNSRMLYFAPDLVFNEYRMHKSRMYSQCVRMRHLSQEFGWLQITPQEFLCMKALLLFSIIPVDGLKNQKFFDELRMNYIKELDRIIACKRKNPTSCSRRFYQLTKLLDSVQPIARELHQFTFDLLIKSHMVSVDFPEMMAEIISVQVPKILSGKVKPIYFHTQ
Kind of series: Displacement of fluormone from AR LBD after 4 hrs by fluorescence polarization assay. Particulars: concentration not given here. Background: Fluorescence polarisation rises when a labelled molecule tumbles more slowly, as on binding a larger partner.

For series [2], the target named is T2, Progesterone receptor (Homo sapiens) (UniProt P06401).
T2 sequence (whole entry): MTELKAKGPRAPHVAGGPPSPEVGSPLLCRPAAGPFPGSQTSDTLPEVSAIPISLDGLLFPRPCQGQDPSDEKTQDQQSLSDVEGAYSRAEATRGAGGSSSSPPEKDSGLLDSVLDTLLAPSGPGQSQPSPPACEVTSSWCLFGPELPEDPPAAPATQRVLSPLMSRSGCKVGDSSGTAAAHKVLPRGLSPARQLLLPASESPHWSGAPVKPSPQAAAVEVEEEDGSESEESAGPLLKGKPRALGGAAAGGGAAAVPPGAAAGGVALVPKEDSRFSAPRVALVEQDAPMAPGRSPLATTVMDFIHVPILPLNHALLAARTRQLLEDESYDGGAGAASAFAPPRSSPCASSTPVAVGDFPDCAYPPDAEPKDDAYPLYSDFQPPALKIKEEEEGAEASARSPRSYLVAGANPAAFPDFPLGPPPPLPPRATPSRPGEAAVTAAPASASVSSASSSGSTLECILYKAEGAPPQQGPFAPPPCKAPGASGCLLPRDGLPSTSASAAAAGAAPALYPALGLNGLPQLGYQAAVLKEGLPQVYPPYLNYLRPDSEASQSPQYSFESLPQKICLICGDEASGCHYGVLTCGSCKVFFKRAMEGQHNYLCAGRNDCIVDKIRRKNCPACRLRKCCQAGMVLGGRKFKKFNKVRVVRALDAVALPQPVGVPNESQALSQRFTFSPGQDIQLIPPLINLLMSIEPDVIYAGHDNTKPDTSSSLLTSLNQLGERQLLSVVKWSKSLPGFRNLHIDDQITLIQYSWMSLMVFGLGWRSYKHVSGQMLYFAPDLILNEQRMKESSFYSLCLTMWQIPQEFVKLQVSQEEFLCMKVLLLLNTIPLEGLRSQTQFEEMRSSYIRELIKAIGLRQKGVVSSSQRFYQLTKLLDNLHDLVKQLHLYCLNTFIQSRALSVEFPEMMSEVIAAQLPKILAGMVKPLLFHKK
Kind of series: Antagonist activity at PR assessed as inhibition of progesterone-induced fluorescent labelled SRC1-4 recruitment at 100 uM after 2 to 4 hrs by TR-FRET assay. Format: functional. In a few lines:
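TR-FRET coactivator recruitment with PR ligand-binding domain, fluorescent SRC1-4 peptide and Tb anti-GST antibody, with progesterone at its EC80. Compounds were tested from 100 to 1 μM at 1% DMSO final in coregulator buffer with 5 mM DTT. […] Two independent experiments, each in triplicate; IC50 from variable-slope fit.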
A general note: TR-FRET usually uses a lanthanide donor and a delayed reading to cut background.

The test system of series [3] is PC-3. Kind of series: Cytotoxicity against androgen independent human PC3 cells assessed as cell viability at 50 uM after 24 hrs by alamar blue assay. The conditions noted are these: for viability at 50 µM: PC-3, 24 h, read-out: Activity. Format: functional. (The colour change of resazurin is a common sign of viable cells or microbes.)
In series [4] the test system is LNCaP. Description: Cytotoxicity against androgen dependent human LNCAP cells assessed as cell viability at 50 uM after 24 hrs by alamar blue assay. Format: functional. Particulars: read-out: Activity.
Series [5] is described as follows: Cytotoxicity against human PWR-1E cells assessed as cell viability at 50 uM after 24 hrs by alamar blue assay. In kind it is cell-based. The conditions noted are these: read-out: Activity.
Series [6] concerns LNCaP. Description: Antiproliferative activity against androgen dependent human LNCAP cells assessed as reduction of DHT-induced cell count after 5 days by alamar blue assay. In kind it is functional, cell-based. In a few lines:
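LNCaP cells deprived of steroids for 48 h in phenol red-free RPMI with 10% charcoal-stripped FBS, then seeded at 2 × 10^4 cells/mL. Treated 5 days with compound (10 and 20 μM) with or without 0.1 nM DHT, 0.1% DMSO final. Medium and treatments renewed every second day after PBS washes. Growth read by AlamarBlue; two experiments, n = 6.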

In series [7] the target is T1, Androgen receptor (Homo sapiens). Kind of series: Antagonist activity at androgen receptor in androgen dependent human LNCAP cells assessed reduction of DHT-induced PSA expression after 2 hrs by ELISA. In kind it is functional, cell-based.
Series [8] has the same target. Description: Antagonist activity at androgen receptor in androgen dependent human LNCAP cells assessed reduction of CPA-induced PSA expression after 2 hrs by ELISA. In kind it is functional, cell-based.
Series [9] relates to CWR22R. Description: Antiproliferative activity against human 22Rv1 cells assessed effect on DHT-induced PSA expression after 2 hrs by ELISA. Format: functional, cell-based.
Series [10] concerns CWR22R. Description: Antiproliferative activity against human 22Rv1 cells assessed reduction of CPA-induced PSA expression after 2 hrs by ELISA. Format: functional, cell-based.
Series [11] addresses T1, Androgen receptor (Homo sapiens). Kind of series: Agonist activity at androgen receptor in human LNCAP cells assessed effect on CPA-induced PSA expression after 2 hrs by ELISA. In kind it is functional, cell-based.
For series [12] the target is unchanged. Description: Partial agonist activity at androgen receptor in human LNCAP cells assessed effect on CPA-induced PSA expression after 2 hrs by ELISA. In kind it is functional, cell-based.
Series [13] shares this target. Kind of series: Antagonist activity at androgen receptor in androgen dependent human LNCAP cells assessed reduction of CPA-induced PSA expression at 10 uM after 2 hrs by ELISA. Format: functional, cell-based.

Consider `COc1cc(/C=N/NC(=O)c2cc3c(ccc4ccccc43)o2)cc(OC)c1O`, for which the inhibition in series [1] is 0%; in series [2], 30%. For the same molecule, the viability at 50 µM in [3] and in [4] was 80% each time. Also, the viability at 24 h, 50 µM in series [5] came out at 80%. Also, the Activity entry in [6], in series [7] and in series [8] was “Dose-dependent effect” each time. For the same molecule, in series [9], the result was inactive. Besides, the outcome in series [10], in series [11], in series [12] and in series [13] was Active.

In the case of `O=C(N/N=C/c1cc(Br)ccc1O)c1cc2ccccc2cc1O`, the inhibition in series [1] was 0%; in [2], 50%. In addition, the viability at 50 µM in series [3] and in [4] was 50% each time. Moreover, the viability at 24 h, 50 µM in series [5] amounted to 50%.

Take `CC(=O)O[C@]1(C(C)=O)CC[C@H]2[C@@H]3C=C(Cl)C4=CC(=O)[C@@H]5C[C@@H]5[C@]4(C)[C@H]3CC[C@@]21C`: in series [3], the result was Active.

Broadly, the inhibition is how much of the control response was suppressed.
